Measurements: ChEMBL document CHEMBL4024803, “New Steroidal 4-Aminoquinolines Antagonize Botulinum Neurotoxin Serotype A in Mouse Embryonic Stem Cell Derived Motor Neurons in Postintoxication Model” (J Med Chem, 2018)

What was measured:
Cytochrome P450 3A4 [1] = target: T1, Cytochrome P450 3A4 (Homo sapiens, UniProt P08684); assay: Inhibition of CYP3A4 (unknown origin) using DBF as substrate; type: ADME
In short: (§1)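 Active CYP450 enzyme incubated at 37°C for a set time with a fluorogenic probe substrate (BQ, DBF or BFC for CYP3A4; CEC for CYP2C19; AMMC for CYP2D6). IC50 derived from net fluorescent signal.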

[2] = Drug uptake in mouse serum at 600 mg/kg, po measured at 45 mins by UPLC-MS/MS method; type: ADME, organism-based; settings: read-out: Drug uptake
In short: (§2)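 Single oral dose (400 mg/kg, 7 mice; 600 mg/kg, 6 mice), dissolved in DMSO and suspended in 0.5% hydroxyethylcellulose–0.1% Tween 80. Blood taken by cardiac puncture under chloroform, one mouse per time point, 15–120 min. Serum proteins precipitated with 2 volumes acetonitrile; analysed by UPLC-MS/MS against blank human serum calibration. Half-life read from the concentration–time curve.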

Mus musculus [3] = assay: Half life in mouse at 600 mg/kg, po by UPLC-MS/MS method; type: ADME, organism-based; settings: in vivo; in short: as §2
Liver [4] = assay: Intrinsic clearance in human liver microsomes after 1 hr; type: ADME, microsome
In short: (§3)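 Substrate-depletion assay: compound incubated with human or mouse liver microsomes for 1 h at 37°C. Half-life and intrinsic clearance derived from compound loss.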

Liver [5] = assay: Half life in human liver microsomes; type: ADME, microsome; in short: as §3
Cytochrome P450 3A4 [6] = target: T1, Cytochrome P450 3A4; assay: Inhibition of CYP3A4 (unknown origin) using BFC as substrate; type: ADME; in short: as §1
[7] = target: Botulinum neurotoxin type A (Clostridium botulinum) (UniProt P0DPI0); assay: Inhibition of Clostridium botulinum BoNT/A holotoxin-mediated SNAP-25 cleavage in mouse HBG3 cell-derived motor neurons assessed as full length of SNAP-25 at 20 uM treated at 30 mins post intoxication by Western blot method relative to control; set-up: scale not given: the % may be the effect or the level left
Mus musculus [8] = assay: Cmax in mouse at 400 mg/kg, po by UPLC-MS/MS method; type: ADME, organism-based; set-up: dose 400 mg/kg, route oral; settings: in vivo; in short: as §2
[9] = target: T2, Botulinum neurotoxin type A (Clostridium botulinum, UniProt P0DPI0)
[10] = Drug uptake in mouse serum at 600 mg/kg, po measured at 90 mins by UPLC-MS/MS method; type: ADME, organism-based; settings: read-out: Drug uptake; in short: as §2
Cytochrome P450 2D6 = Cytochrome P450 2D6 (Homo sapiens, UniProt P10635); assay: Inhibition of CYP2D6 (unknown origin) using AMMC as substrate; type: ADME; in short: as §1
Chain of Cytochrome P450 2D6 (P10635 whole entry): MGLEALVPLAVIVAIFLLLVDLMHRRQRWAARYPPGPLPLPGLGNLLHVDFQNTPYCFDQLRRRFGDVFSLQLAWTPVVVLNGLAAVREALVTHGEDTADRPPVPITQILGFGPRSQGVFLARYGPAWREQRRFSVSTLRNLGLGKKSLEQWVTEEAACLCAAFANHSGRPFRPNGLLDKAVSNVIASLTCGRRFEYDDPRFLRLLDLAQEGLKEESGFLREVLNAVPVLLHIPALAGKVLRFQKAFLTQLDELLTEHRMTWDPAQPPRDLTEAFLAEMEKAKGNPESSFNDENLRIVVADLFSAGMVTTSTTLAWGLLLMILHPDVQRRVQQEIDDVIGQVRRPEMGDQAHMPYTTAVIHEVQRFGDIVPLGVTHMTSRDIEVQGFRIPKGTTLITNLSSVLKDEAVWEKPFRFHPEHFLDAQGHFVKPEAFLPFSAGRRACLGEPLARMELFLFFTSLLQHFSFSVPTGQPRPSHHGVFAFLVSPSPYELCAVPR

[11] = Drug uptake in mouse serum at 400 mg/kg, po measured at 60 mins by UPLC-MS/MS method; type: ADME, organism-based; settings: read-out: Drug uptake; in short: as §2
Mus musculus [12] = assay: Toxicity in mouse assessed as effect on behavior at 160 mg/kg, po administered for 3 days measured 2 times a day for 30 days; type: organism-based; settings: in vivo, 720 h
In short: (§4)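 Groups of five healthy mice were dosed per os for three consecutive days, suspended in 0.5% hydroxyethylcellulose–0.1% Tween 80. Behaviour and appearance were monitored twice daily for 30 days, with survival assessed at 30 days. Non-toxic was defined as all 5 surviving with normal appearance and behaviour.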

[13] = Apparent permeability across basolateral to apical side in MDCK cells expressing MDR1 after 1 hr; type: ADME, cell-based, Canis lupus familiaris; settings: dog
In short: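 MDR1-transfected MDCK cell monolayer; compound applied to the basolateral compartment and incubated 1 h at 37°C. Apparent permeability measured in the B→A direction.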

Mus musculus [14] = assay: AUC (0 to 120 mins) in mouse at 600 mg/kg, po by UPLC-MS/MS method; type: ADME, organism-based; set-up: dose 600 mg/kg, time < 2 hr, route oral; settings: in vivo, 2 h
[15] = Drug uptake in mouse serum at 400 mg/kg, po measured at 45 mins by UPLC-MS/MS method; type: ADME, organism-based; settings: read-out: Drug uptake; in short: as §2
[16] = Drug uptake in mouse serum at 400 mg/kg, po measured at 15 mins by UPLC-MS/MS method; type: ADME, organism-based; settings: read-out: Drug uptake; in short: as §2
Mus musculus [17] = assay: Toxicity in mouse assessed as effect on survival at 160 mg/kg, po administered for 3 days measured after 30 days; type: organism-based; settings: in vivo, 720 h; in short: as §4
[18] = target: Botulinum neurotoxin type A (Clostridium botulinum) (UniProt P0DPI0); assay: (§5) Inhibition of Clostridium botulinum BoNT/A holotoxin-mediated SNAP-25 cleavage in mouse HBG3 cell-derived motor neurons preincubated for 30 mins followed by intoxication measured after 4 hrs by Western blot method
[19] = target: T2, Botulinum neurotoxin type A; assay: as §5
Mus musculus [20] = assay: Toxicity in mouse assessed as effect on appearance at 160 mg/kg, po administered for 3 days measured 2 times a day for 30 days; type: organism-based; settings: in vivo, 720 h; in short: as §4
[21] = target: Botulinum neurotoxin type A (Clostridium botulinum) (UniProt P0DPI0); assay: Inhibition of Clostridium botulinum BoNT/A holotoxin-mediated SNAP-25 cleavage in mouse HBG3 cell-derived motor neurons assessed as full length of SNAP-25 at 20 uM treated at 60 mins post intoxication by Western blot method relative to control; set-up: scale not given: the % may be the effect or the level left
[22] = Distribution co-efficient, log D of the compound at pH 1 by reversed-phase thin-layer chromatographic method; type: physicochemical; settings: buffer
In short: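 Reversed-phase thin-layer chromatography at pH 1, mobile phase MeOH/HCl (70/30).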

Mus musculus [23] = assay: Time at which drug concentration stays above 3 uM in mouse at 600 mg/kg, po by UPLC-MS/MS method; type: ADME, organism-based; settings: in vivo
In short: (§6)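 Single oral dose in DMSO suspended in 0.5% hydroxyethylcellulose–0.1% Tween 80, given to 7 (400 mg/kg) or 6 (600 mg/kg) mice. Serum came from cardiac puncture under chloroform, one mouse per time point, 15–120 min. Acetonitrile-precipitated serum was analysed by UPLC-MS/MS against calibration in blank human serum.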

[24] = Drug uptake in mouse serum at 600 mg/kg, po measured at 30 mins by UPLC-MS/MS method; type: ADME, organism-based; settings: read-out: Drug uptake; in short: as §2
[25] = Octanol/TBS buffer distribution co-efficient, […] by shake flask method; type: physicochemical; settings: octanol/water
Mus musculus [26] = assay: Tmax in mouse at 400 mg/kg, po by UPLC-MS/MS method; type: ADME, organism-based; settings: in vivo; in short: as §6
Serum = assay: Drug uptake in mouse serum at 400 mg/kg, po measured at 120 mins by UPLC-MS/MS method; type: ADME, organism-based; settings: in vivo, 2 h, BLD = below limit of detection; in short: as §2

T1 sequence (P08684 whole entry): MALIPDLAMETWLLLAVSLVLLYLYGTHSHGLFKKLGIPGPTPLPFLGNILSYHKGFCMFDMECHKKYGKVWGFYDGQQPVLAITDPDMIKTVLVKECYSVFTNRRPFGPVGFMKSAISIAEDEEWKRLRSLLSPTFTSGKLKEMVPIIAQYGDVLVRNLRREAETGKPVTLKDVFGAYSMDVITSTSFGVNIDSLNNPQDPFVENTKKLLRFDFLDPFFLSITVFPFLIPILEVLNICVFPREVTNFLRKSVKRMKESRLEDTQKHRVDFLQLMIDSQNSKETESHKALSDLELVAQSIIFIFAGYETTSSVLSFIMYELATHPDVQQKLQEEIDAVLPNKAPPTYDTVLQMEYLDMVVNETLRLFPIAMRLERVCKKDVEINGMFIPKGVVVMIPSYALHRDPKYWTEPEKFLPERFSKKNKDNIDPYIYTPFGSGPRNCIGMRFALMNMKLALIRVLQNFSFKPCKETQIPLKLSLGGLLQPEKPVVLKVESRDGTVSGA

CC(=O)O[C@H]1C[C@H]2[C@@H]([C@H](OC(C)=O)C[C@@H]3C[C@H](N)CC[C@@]32C)[C@@H]2CC[C@H]([C@H](C)CCCNCCCCNc3ccnc4cc(Cl)ccc34)[C@@]12C
IC50 (Cytochrome P450 3A4 [1]): 1.2 µM | concentration at 0.75 h [2]: 3.1 µM | t1/2 (Mus musculus [3]): 23 min | CLH (Liver [4]): < 23 µL/min/mg | t1/2 (Liver [5]): > 60 min | IC50 (Cytochrome P450 3A4 [6]): 1.4 µM | Activity [7]: 64% | Cmax (Mus musculus [8]): 7.8 µM | IC50 [9]: 8 µM | concentration at 1.5 h [10]: 4 µM | IC50 (Cytochrome P450 2D6): > 10 µM | concentration at 1 h [11]: 2.8 µM | Activity (Mus musculus [12]): Non-Toxic | Papp [13]: 24.6 ×10⁻⁶ cm/s | AUC (Mus musculus [14]): 526 µM·min | concentration at 0.75 h [15]: 3.3 µM | concentration at 0.25 h [16]: 3.3 µM | Activity (Mus musculus [17]): Non-Toxic | inhibition [18]: Dose-dependent effect | IC50 [19]: 10 µM | Activity (Mus musculus [20]): Non-Toxic | Activity [21]: 45% | chromatographic logD [22]: 2.55 | Time (Mus musculus [23]): > 45 min | concentration at 0.5 h [24]: 5.9 µM | logD [25]: 2.07 | Tmax (Mus musculus [26]): 22 min | Drug uptake (Serum): Bld
